# Source: PubChem BioAssay
# MC4R antagonist – antagonists of human melanocortin 4 receptor (MC4R). P32245. MC4R-expressing cells, MTII-stimulated cAMP, LANCE TR-FRET. inhibition, % at 6.5 µM. 0.48% of 360,000 active;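 active = inhibition above its plate's cutoff, the mean of tested wells on that plate plus 3 SD, cut at about 29% in these data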;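 note: 0% = Melanotan II alone and 100% = Melanotan II plus saturating MCL0020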
# Target sequence (P32245 whole entry, looked up): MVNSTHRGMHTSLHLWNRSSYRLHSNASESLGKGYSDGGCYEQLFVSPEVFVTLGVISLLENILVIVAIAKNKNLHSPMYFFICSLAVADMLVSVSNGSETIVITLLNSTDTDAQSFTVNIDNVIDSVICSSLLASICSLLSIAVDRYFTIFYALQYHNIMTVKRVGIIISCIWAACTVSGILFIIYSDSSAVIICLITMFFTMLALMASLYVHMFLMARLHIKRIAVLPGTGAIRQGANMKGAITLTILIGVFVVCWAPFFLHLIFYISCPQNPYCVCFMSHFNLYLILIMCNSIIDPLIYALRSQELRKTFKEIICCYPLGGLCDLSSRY
#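 material = U2OS cells stably expressing human melanocortin 4 receptor (MC4R) | also added = Melanotan II challenge | dosing = single nominal compound dose of 6.5 µM | detection = TR-FRET with Eu-cAMP and labeled anti-cAMP, 671 nm | replication = singlicate | timing = compound 30 min, challenge 1 h, detection 1 h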
# Bfl-1 A1 inh – inhibitors of the anti-apoptotic protein A1, read as caspase activation; AID 2462; 0.066% of 330,000 active; caspase activation, % (concentration not given with the values); MEF A1-2A-BIM cells, Caspase-Glo 3/7 luminescence, 3 h; percent of clofoctol response, vehicle zero;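 active = over half of replicate activation scores above 10%, or exactly half above 10 with the replicate mean above 10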
# sPLA2-III inh – Blocks human group III sPLA2 activity; Q9NZ20; QFRET BODIPY PC-A2 liposome hydrolysis, fluorescence; inhibition, % at 12.2 µM; 0.56% of 370,000 active;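 active = inhibition above mean plus 3 SD of compounds lying within the high and low control bounds, cut at about 19% in these data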;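 note: 0% = median of test compound wells and 100% = no enzyme DMSO wells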
# NTR1 agonist – NTR1 (human) agonism; NTR1-U2OS beta-arrestin-GFP spot imaging, agonist mode; 0.17% of 330,000 active; activation, % at 20 µM;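 active = activation at or above 40% of the spot to cytoplasm intensity ratio, with at least 20 cells analyzed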;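 note: 0% = DMSO without peptide and 100% = 100 nM NTR1 peptide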
# Granule exo inh – lytic granule exocytosis inhibition; TALL-104 LAMP-1 surface exposure, flow cytometry; cells stimulated with thapsigargin and PMA; inhibition, % at 10 µM; 0.66% of 360,000 active; AID 651702;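 active = inhibition above about 55%, limit read from the data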
# MC4R ag barr – human MC4R agonism via beta-arrestin. P32245. U2OS MC4R beta-arrestin complementation, luminescence; percent of melanotan II response, DMSO zero. activation, % at 8.9 µM. 0.98% of 360,000 active. AID 540308;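 active = activation above a per-plate cutoff, the mean activation of sample wells on that plate plus 3 SD, cut at about 8% in these data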
# sPLA2 confirm – human GIII-sPLA2 inhibition, confirmation | shares compounds with sPLA2-III inh | AID 743280 | inhibition, % at 12.2 µM | recombinant hGIII-sPLA2, BODIPY PC-A2 QFRET fluorescence | 34% of 2,000 active;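 active = mean inhibition across triplicates above the hit cutoff set in the earlier primary screen, cut at about 19% in these data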;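 note: 0% = enzyme with DMSO and 100% = DMSO wells lacking enzyme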
# BODIPY interf – 535nm fluorescence interference, HGIII-sPLA2 counter-screen; 8.5% of 2,000 active; shares compounds with sPLA2-III inh; inhibition, % at 12.2 µM; AID 743282; BODIPY FL product fluorescence interference, QFRET;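 active = average inhibition above the solvent-only control mean plus 3 SD, cut at about 6% in these data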;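 note: 0% = DMSO with substrate plus product and 100% = DMSO with substrate alone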
# BODIPY interf DR – 535nm optical interference dose response, HGIII-sPLA2 counter-screen; shares compounds with sPLA2-III inh; BODIPY FL product fluorescence interference, cell-free; IC50, µM; 240 tested, under 10 active;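 active = IC50 at or below 10 µM; inactive = IC50 above 10 µM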
# * hit, by the source's call; x = no result shown. Most compounds without a hit are left out; they make up all but 2.5% or so of the library.
SMILES,MC4R antagonist,Bfl-1 A1 inh,sPLA2-III inh,NTR1 agonist,Granule exo inh,MC4R ag barr,sPLA2 confirm,BODIPY interf,others
CCCCC(=O)Nc1ccc(C(=O)NNC(=S)NC(=O)c2ccccc2[N+](=O)[O-])cc1,5,1,23*,-1,-3,-2,21*,-4,
O=c1cc(-c2ccccc2)oc2c1ccc1ccccc12,x,x,-4,x,x,x,x,x,
CC(C)N1CCC(N2CCN(C/C=C/c3ccc(F)cc3)CC2CCO)CC1 (stereo unspecified),15,0,20*,0,-8,-2,1,-9,
O=C(CCc1ccccc1)N[C@H]1[C@@H](OC(=O)c2ccco2)CCC[C@]12C(=O)N(Cc1ccccc1)c1ccccc12,x,x,-3,x,x,x,x,x,
CCC(=O)NC(=S)Nc1ccc(OC)cc1OC,6,0,21*,0,5,-1,0,-7,
O=c1[nH]cc(Cc2ccccc2)c(=O)[nH]1,1,x,-2,x,-11,-3,x,x,
Cc1cccc(C(=O)Oc2cc(C)[nH]c(=O)c2[N+](=O)[O-])c1,5,0,9,-1,-1,-1,x,x,
Cc1cc(NC(=O)COC(=O)c2ccccc2O)no1,8,1,1,1,13,1,x,x,
CN1OC[C@@H]2CN(C(=O)CCc3ccccc3)[C@H](c3ccc(N4CCCCC4)cc3)C[C@@H]21,x,x,6,x,-11,x,x,x,
c1ccc(N2CCN(c3ccccc3)C2c2cccnc2)cc1,-1,0,24*,6,-1,1,4,-12,
Cc1cccc(C(=O)OCC(=O)NC(=O)NCc2ccccc2)c1,1,-2,-4,-1,-2,1,x,x,
O=S(=O)(O)c1cc(O)c(N=Nc2ccc(O)cc2O)c2ccccc12,-4,x,23*,x,3,-6,19,4,
CN(C)CCNc1ncnc2c1sc1nc(N3CCCC3)c3c(c12)CC(C)(C)OC3,-2,-1,-13,9,49,0,x,x,
CCOc1cc(CNc2ncc(-c3ccc(OC)cc3)n2C)ccc1O,-1,1,20*,-1,-1,-3,6,-17,
Cc1cccnc1NC(=S)Nc1ccc(F)cc1F,-4,0,20*,0,-2,-3,21*,-4,
O=C(c1ccccc1)c1cccc2ccccc12,2,x,-4,x,-3,5,x,x,
COc1ccc(CNC(=O)CSc2nc3ccc(N)cc3s2)cc1,3,2,29*,2,0,-3,12,-3,
Cc1ccc(OCCCN2C(=O)C(=O)c3cccc(C)c32)cc1,-4,0,26*,7,12,0,26*,-3,
CC(C)c1nccn1S(=O)(=O)c1cccc([N+](=O)[O-])c1,5,0,19*,x,4,-1,6,-2,
CN(Cc1ccc(F)cc1)C(=O)c1ccc(NS(=O)(=O)c2ccccc2)cc1,-1,1,-11,0,-4,-1,x,x,
Nc1cccc(Nc2nc(OC(C(F)(F)F)C(F)(F)F)nc(OC(C(F)(F)F)C(F)(F)F)n2)c1,10,-1,28*,7,-2,4,31*,-3,BODIPY interf DR=>122
COc1ccc(C(=O)NC(=S)Nc2ccc(N3CCN(C(C)=O)CC3)cc2)cc1[N+](=O)[O-],-2,1,21*,-2,-3,-2,10,-18,
CCCCNC(=O)C1c2ccccc2OCC(=O)N1CC(F)(F)F (stereo unspecified),x,x,20*,x,6,x,-5,-6,
CCCCN(C)c1nc(C)nc2c1nnn2Cc1ccccc1,x,x,-4,x,x,x,x,x,
Cc1ccccc1-c1ccc2c(c1)[C@@H]1C[C@H]3[C@@H](CN1CC2)[C@H](C)ON3C,x,x,11,x,x,x,x,x,
SMILES,MC4R antagonist,Bfl-1 A1 inh,sPLA2-III inh,NTR1 agonist,Granule exo inh,MC4R ag barr,sPLA2 confirm,BODIPY interf,others
CCOCCCn1c(=S)[nH]c2cc(C(=O)NCCCN(CC)CC)ccc2c1=O,-2,1,14,2,-2,-2,x,x,
Cc1ccc(C)c(-n2c(-c3ccco3)n[nH]c2=S)c1,-2,2,21*,0,1,-2,21*,3,
CCCCCCCCN1C(=O)[C@@H](CC(=O)NCc2cccc3ccccc23)C[C@@]2(C(=O)OC)C1=C[C@H](C(C)(C)C)O[C@@H]2C,x,x,5,x,x,x,x,x,
CCC(=O)NC(c1ccc(Cl)cc1Cl)c1ccc2cccnc2c1O (stereo unspecified),4,0,33*,2,6,-2,25*,-6,
COc1ccc2c(c1)C1NC(=S)NC(C)(O2)C1C(=O)Nc1ccc(Cl)cc1 (stereo unspecified),12,0,20*,2,-2,-3,15,-3,
CS(=O)(=O)N1CCN(c2nc3ccc(Cl)cc3s2)CC1,3,0,23*,0,-2,-2,-3,-7,
O=C(NCc1ccccc1)N1CCNCC1,25,1,22*,1,-1,-1,1,-7,
COC(=O)c1ccc2c(c1)C(C)(C)C(/C=C/c1ccc(OC)c(OC)c1OC)=[N+]2C,9,0,11,38,32,-1,x,x,
CCOc1ccc(-n2c(=O)c3sccc3n(CC(=O)NCC3CCCO3)c2=O)cc1 (stereo unspecified),1,-1,0,0,-6,-2,x,x,
O=C(OCCC12CC3CC(CC(C3)C1)C2)c1ccc(NCc2cc(O)ccc2O)cc1,-10,x,21*,x,-7,2,21*,13*,
CCOC(=O)CNC(=O)N(C)[C@H]1C[C@H]2c3[nH]c4c(-c5ccccc5)cccc4c3CCN2C(=O)[C@H]1[C@H](C)O,x,x,0,x,x,x,x,x,
CCC(=O)Nc1cccc(-c2nc3ccc(C)cc3o2)c1,4,-5,-12,5,2,0,x,x,
Nc1[nH]c(C(=O)c2ccccc2)c(-c2ccc(Br)cc2)c1C(=O)N1CCN(CCO)CC1,x,x,1,x,x,x,x,x,
